Experimental findings from ChEMBL document CHEMBL3425481, “Design, synthesis and anticancer activity of matrine-1H-1,2,3-triazole-chalcone conjugates” (Bioorg Med Chem Lett, 2015) are described below.

One test has as its system A549. In words: Antiproliferative activity against human A549 cells assessed as inhibition of cell proliferation incubated for 48 hrs by CCK8 assay. The class given is functional, cell-based. To be noted: A549, 48 h. In a few lines: (§1)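 Human A549 lung, Hela cervical, Bel-7402 hepatocellular and MCF-7 breast cancer cells, plus mouse embryo fibroblast NIH3T3, tested for anti-proliferative activity by CCK-8 assay. For the matrine combination tests, the chalcone and matrine were used at a 1:1 molar ratio; values given as IC50.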

The nature of test [1]: Antiproliferative activity against mouse NIH/3T3 cells assessed as inhibition of cell proliferation incubated for 48 hrs by CCK8 assay. The format is cell-based. To be noted: NIH3T3, 48 h. In short, it runs like this: as §1
The next test relates to MCF7. In words: Antiproliferative activity against human MCF7 cells assessed as inhibition of cell proliferation incubated for 48 hrs by CCK8 assay. The format is functional, cell-based. Conditions: MCF7, 48 h. In a few lines: as §1
Test [2] in a line: Antiproliferative activity against human Bel7402 cells assessed as inhibition of cell proliferation incubated for 48 hrs by CCK8 assay. The class given is functional, cell-based. To be noted: Bel-7402, 48 h. In a few lines:
as §1

The subject of a further test is HeLa. Nature of the test: Antiproliferative activity against human HeLa cells assessed as inhibition of cell proliferation incubated for 48 hrs by CCK8 assay. The class given is functional, cell-based. In short, it runs like this: as §1

The structures appear in SMILES notation.

For the molecule `O=C(/C=C/c1ccccc1Cl)c1ccc(OCc2cn([C@H]3CC(=O)N4C[C@@H]5CCCN6CCC[C@@H]([C@H]56)[C@H]4C3)nn2)cc1`, the IC50 stood at 14.2 µM with A549; 88 µM in test [1]; 23.8 µM with MCF7; 21.8 µM in test [2]; 13.5 µM in the test with HeLa.
The matching figures for `O=C(/C=C/c1ccc([N+](=O)[O-])cc1)c1ccc(OCc2cn([C@H]3CC(=O)N4C[C@@H]5CCCN6CCC[C@@H]([C@H]56)[C@H]4C3)nn2)cc1`: 14.5 µM, 35.7 µM, 11.5 µM, 16.2 µM and 6.06 µM.
On to `COc1ccc(/C=C/C(=O)c2ccc(OCc3cn([C@H]4CC(=O)N5C[C@@H]6CCCN7CCC[C@@H]([C@H]67)[C@H]5C4)nn3)cc2)cc1OC`, for which the figures for the IC50 (in the test on A549; in test [1]; in the test on HeLa) were > 50 µM, 41.1 µM and > 50 µM, respectively.
With `O=C(/C=C/c1ccc(OC(F)F)cc1)c1ccc(OCc2cn([C@H]3CC(=O)N4C[C@@H]5CCCN6CCC[C@@H]([C@H]56)[C@H]4C3)nn2)cc1`, the IC50 in the test on A549 is > 50 µM; in test [1], 27.3 µM; in the test with HeLa, > 50 µM.
For the molecule `C#CCOc1ccc(C(=O)/C=C/c2cccc(Cl)c2)c(O)c1`, the 50% inhibitory concentration (IC50) is > 50 µM with A549, 79.5 µM in test [1], > 50 µM in the test on MCF7 and > 50 µM in the test on HeLa.
Consider `O=C(/C=C/c1cccc(Cl)c1)c1ccc(OCc2cn([C@H]3CC(=O)N4C[C@@H]5CCCN6CCC[C@@H]([C@H]56)[C@H]4C3)nn2)cc1`, for which the IC50 was 11.9 µM with A549; 38.1 µM in test [1]; 10.2 µM in the test on MCF7; 13.7 µM in test [2]; 15.2 µM in the test with HeLa.
The matching figures for `O=C(/C=C/c1ccccc1)c1ccc(OCc2cn([C@H]3CC(=O)N4C[C@@H]5CCCN6CCC[C@@H]([C@H]56)[C@H]4C3)nn2)cc1`: 32.2 µM, 19.4 µM, 17.2 µM, 20.7 µM and 25.4 µM.
As to `CC(C)(C)c1ccc(/C=C/C(=O)c2ccc(OCc3cn([C@H]4CC(=O)N5C[C@@H]6CCCN7CCC[C@@H]([C@H]67)[C@H]5C4)nn3)cc2O)cc1`, the 50% inhibitory concentration (IC50) is 36.5 µM in the test on A549, 20.4 µM in test [1] and 36.3 µM in the test with HeLa.
Take `O=C(/C=C/c1ccc(Cl)cc1)c1ccc(OCc2cn([C@H]3CC(=O)N4C[C@@H]5CCCN6CCC[C@@H]([C@H]56)[C@H]4C3)nn2)cc1O`: the IC50 with A549 was found to be 15.6 µM; in test [1] it was 75.2 µM; in the test with MCF7, 12.7 µM; in test [2], 14.7 µM; in the test with HeLa it was 10.7 µM.
On to `O=C(/C=C/c1cccc(C(F)(F)F)c1)c1ccc(OCc2cn([C@H]3CC(=O)N4C[C@@H]5CCCN6CCC[C@@H]([C@H]56)[C@H]4C3)nn2)cc1O`, for which the IC50 with A549 stood at 8.18 µM; in test [1], 34.8 µM; with MCF7, 8.87 µM; in test [2] it was 12.1 µM; in the test with HeLa, 12.7 µM.
With `COc1ccc(/C=C/C(=O)c2ccc(OCc3cn([C@H]4CC(=O)N5C[C@@H]6CCCN7CCC[C@@H]([C@H]67)[C@H]5C4)nn3)cc2O)cc1`, the IC50 is > 50 µM in the test on A549; 29.6 µM in test [1]; > 50 µM with MCF7; > 50 µM in test [2]; > 50 µM in the test with HeLa.
Consider `O=C(/C=C/c1ccc(Cl)c(Cl)c1)c1ccc(OCc2cn([C@H]3CC(=O)N4C[C@@H]5CCCN6CCC[C@@H]([C@H]56)[C@H]4C3)nn2)cc1O`, for which the IC50 in the test on A549 came to 8.08 µM; in test [1], 48.3 µM; with MCF7, 7.03 µM; in test [2] it was 12.4 µM; with HeLa, 6.63 µM.
The matching figures for `O=C(/C=C/c1ccc(Br)cc1)c1ccc(OCc2cn([C@H]3CC(=O)N4C[C@@H]5CCCN6CCC[C@@H]([C@H]56)[C@H]4C3)nn2)cc1`: 24.5 µM, 30.9 µM, 22.7 µM, 22.7 µM and 17.1 µM.
As to `Cc1ccc(/C=C/C(=O)c2ccc(OCc3cn([C@H]4CC(=O)N5C[C@@H]6CCCN7CCC[C@@H]([C@H]67)[C@H]5C4)nn3)cc2)cc1`, the IC50 with A549 worked out at 32.4 µM; in test [1] it was 14.8 µM; with MCF7 it was 26.8 µM; in test [2], 35.6 µM; in the test with HeLa, 19.9 µM.
On to `C#CCOc1ccc(C(=O)/C=C/c2ccccc2)cc1`, for which the IC50 in the test on A549 is > 50 µM; in test [1] it was 72.9 µM; in the test with MCF7, > 50 µM; in the test with HeLa, > 50 µM.
In the case of `O=C(/C=C/c1ccc(Cl)c(Cl)c1)c1ccc(OCc2cn([C@H]3CC(=O)N4C[C@@H]5CCCN6CCC[C@@H]([C@H]56)[C@H]4C3)nn2)cc1`, the IC50 turned out to be 8.72 µM with A549; 19.4 µM in test [1]; 13.3 µM in the test on MCF7; 11.9 µM in test [2]; 11.4 µM in the test on HeLa.
For the molecule `CC(=O)c1ccc(OCc2cn([C@H]3CC(=O)N4C[C@@H]5CCCN6CCC[C@@H]([C@H]56)[C@H]4C3)nn2)cc1O`, the IC50 was > 50 µM with A549; 61.8 µM in test [1]; > 50 µM in the test on MCF7; > 50 µM in test [2]; > 50 µM in the test with HeLa.
For `C#CCOc1ccc(C(=O)/C=C/c2ccc(Cl)c(Cl)c2)c(O)c1`, the concentration for half-maximal inhibition (IC50) is > 50 µM with A549, 94.7 µM in test [1], > 50 µM with MCF7 and > 50 µM in the test with HeLa.
For the molecule `C#CCOc1ccc(C(=O)/C=C/c2ccc(Cl)c(Cl)c2)cc1`, the half-maximal inhibitory concentration (IC50) with A549 was > 50 µM; in test [1], 61.8 µM; in the test on MCF7, > 50 µM; in the test on HeLa, > 50 µM.
Consider `O=C(/C=C/c1ccc(F)cc1)c1ccc(OCc2cn([C@H]3CC(=O)N4C[C@@H]5CCCN6CCC[C@@H]([C@H]56)[C@H]4C3)nn2)cc1O`, for which the IC50 with A549 turned out to be 18.3 µM; in test [1] it was 36.1 µM; in the test with MCF7, 5.71 µM; in test [2] it was 9.02 µM; in the test with HeLa it was 19.8 µM.
For `O=C(/C=C/c1ccc(F)cc1)c1ccc(OCc2cn([C@H]3CC(=O)N4C[C@@H]5CCCN6CCC[C@@H]([C@H]56)[C@H]4C3)nn2)cc1`, the IC50 with A549 is 18.7 µM; in test [1] it was 39.8 µM; in the test with MCF7, 26.9 µM; in test [2] it was 22.2 µM; in the test with HeLa, 18.7 µM.
Regarding `CC(=O)c1ccc(OCc2cn([C@H]3CC(=O)N4C[C@@H]5CCCN6CCC[C@@H]([C@H]56)[C@H]4C3)nn2)cc1`, the IC50 was > 50 µM with A549; 42.9 µM in test [1]; > 50 µM with MCF7; > 50 µM in test [2]; > 50 µM with HeLa.
With `COc1ccc(/C=C/C(=O)c2ccc(OCc3cn([C@H]4CC(=O)N5C[C@@H]6CCCN7CCC[C@@H]([C@H]67)[C@H]5C4)nn3)cc2O)cc1OC`, the IC50 was > 50 µM with A549, 13.3 µM in test [1] and > 50 µM in the test with HeLa.
For the molecule `O=c1[nH]cc(F)c(=O)[nH]1` [FLUOROURACIL], the IC50 in the test on A549 amounted to 40.4 µM; in test [1] it was 22.4 µM; in the test on MCF7, 9.56 µM; in test [2], 19.9 µM; in the test on HeLa, 8.93 µM.
Consider `COc1ccc(/C=C/C(=O)c2ccc(OCc3cn([C@H]4CC(=O)N5C[C@@H]6CCCN7CCC[C@@H]([C@H]67)[C@H]5C4)nn3)cc2)cc1`, for which the values for the IC50 (with A549; in test [1]; with HeLa) were > 50 µM, 23.1 µM and > 50 µM, respectively.
With `O=C(/C=C/c1ccccc1)c1ccc(OCc2cn([C@H]3CC(=O)N4C[C@@H]5CCCN6CCC[C@@H]([C@H]56)[C@H]4C3)nn2)cc1O`, the IC50 in the test with A549 was 16.8 µM; in test [1], > 100 µM; in the test with MCF7, 12 µM; in test [2], 17.3 µM; in the test on HeLa it was 17.3 µM.
Turning to `COc1cc(/C=C/C(=O)c2ccc(OCc3cn([C@H]4CC(=O)N5C[C@@H]6CCCN7CCC[C@@H]([C@H]67)[C@H]5C4)nn3)cc2O)cc(OC)c1OC`, the IC50 with A549 is > 50 µM; in test [1], 15.2 µM; in the test on HeLa, > 50 µM.
As for `O=C(/C=C/c1ccc(Cl)cc1)c1ccc(OCc2cn([C@H]3CC(=O)N4C[C@@H]5CCCN6CCC[C@@H]([C@H]56)[C@H]4C3)nn2)cc1`, the IC50 is 18.9 µM with A549; 31.3 µM in test [1]; 14.3 µM in the test with MCF7; 21.2 µM in test [2]; 19.3 µM with HeLa.
With `Cc1ccc(/C=C/C(=O)c2ccc(OCc3cn([C@H]4CC(=O)N5C[C@@H]6CCCN7CCC[C@@H]([C@H]67)[C@H]5C4)nn3)cc2O)cc1`, the half-inhibitory concentration (IC50) in the test with A549 was > 50 µM; in test [1], 20.9 µM; in the test on HeLa, > 50 µM.
